The source made the active and inactive calls. No cut-off for these calls is given here.
How the values were obtained:
Acetylcholinesterase = Acetylcholinesterase (Electrophorus electricus, UniProt O42275); assay: Inhibition of electric eel Ache using acetylthiocholine iodide as substrate preincubated for 5 mins followed by substrate addition and measured after 5 mins by Ellman method
Cholinesterase = Cholinesterase (Equus caballus, UniProt P81908); assay: Inhibition of equine serum BuChE using butyrylthiocholine iodide as substrate preincubated for 5 mins followed by substrate addition and measured after 5 mins by Ellman method
Cholinesterase, sequence (P81908 whole entry): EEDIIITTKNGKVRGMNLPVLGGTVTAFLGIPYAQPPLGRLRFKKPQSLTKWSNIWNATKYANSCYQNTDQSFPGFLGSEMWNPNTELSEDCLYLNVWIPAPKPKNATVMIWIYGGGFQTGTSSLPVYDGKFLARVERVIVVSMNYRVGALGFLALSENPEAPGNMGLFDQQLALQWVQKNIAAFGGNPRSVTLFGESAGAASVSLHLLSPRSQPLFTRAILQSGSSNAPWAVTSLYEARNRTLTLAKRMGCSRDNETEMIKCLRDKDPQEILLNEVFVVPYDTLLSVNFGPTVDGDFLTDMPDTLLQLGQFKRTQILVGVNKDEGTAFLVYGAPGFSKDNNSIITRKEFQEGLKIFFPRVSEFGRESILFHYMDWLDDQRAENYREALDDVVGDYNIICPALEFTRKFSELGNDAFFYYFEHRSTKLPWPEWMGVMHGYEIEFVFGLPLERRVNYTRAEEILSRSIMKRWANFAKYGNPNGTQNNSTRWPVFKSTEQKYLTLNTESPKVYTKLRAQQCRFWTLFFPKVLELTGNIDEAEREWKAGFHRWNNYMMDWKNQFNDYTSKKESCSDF
Outline: (§1)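 Ellman method. Equine serum BuChE 0.06 U/mL (for ratio lines, electric eel AChE 0.22 U/mL) in 1 M potassium phosphate buffer. Enzyme stood 5 min with compound before 0.01 M DTNB was added, with butyrylthiocholine iodide as substrate (acetylthiocholine for AChE). Compound range 0.01–100 µM final. IC50 as mean ± SD of three independent experiments. SI = IC50 BuChE / IC50 AChE.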

[1] = molecular target: T1, Amyloid-beta precursor protein (Homo sapiens, UniProt P05067); assay: Inhibition of HFIP-pretreated self-induced amyloid beta (1 to 42) (unknown origin) aggregation at 50 uM measured after 48 hrs by ThT fluorescence assay relative to control
T1 sequence (P05067 whole entry): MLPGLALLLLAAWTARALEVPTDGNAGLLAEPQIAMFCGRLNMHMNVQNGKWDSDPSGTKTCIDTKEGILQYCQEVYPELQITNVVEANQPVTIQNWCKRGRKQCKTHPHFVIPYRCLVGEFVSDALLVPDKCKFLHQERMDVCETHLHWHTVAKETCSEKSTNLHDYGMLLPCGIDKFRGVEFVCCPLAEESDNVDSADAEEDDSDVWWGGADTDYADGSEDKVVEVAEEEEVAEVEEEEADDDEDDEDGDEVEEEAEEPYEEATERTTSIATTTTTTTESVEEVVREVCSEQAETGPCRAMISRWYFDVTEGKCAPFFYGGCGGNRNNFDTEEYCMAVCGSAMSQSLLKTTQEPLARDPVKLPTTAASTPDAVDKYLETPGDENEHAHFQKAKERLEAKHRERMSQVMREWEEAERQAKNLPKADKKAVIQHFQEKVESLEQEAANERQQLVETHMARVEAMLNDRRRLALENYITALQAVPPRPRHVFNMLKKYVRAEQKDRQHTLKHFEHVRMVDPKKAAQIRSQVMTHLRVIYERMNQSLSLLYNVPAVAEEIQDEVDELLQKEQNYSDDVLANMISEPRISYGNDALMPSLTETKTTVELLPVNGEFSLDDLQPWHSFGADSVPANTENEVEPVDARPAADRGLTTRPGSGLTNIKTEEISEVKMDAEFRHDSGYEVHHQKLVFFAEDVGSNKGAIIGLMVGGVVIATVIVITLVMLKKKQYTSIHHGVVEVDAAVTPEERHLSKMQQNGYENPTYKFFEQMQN
Outline: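 Aβ1-42 pretreated with HFIP (8 mg/ml), dried under nitrogen, 5 mM stock in DMSO. Diluted in 50 mM phosphate buffer pH 7.4 to 100 µM final and incubated with or without 50 µM compound for 48 h at 37 °C. Diluted with glycine-NaOH 50 mM pH 8.0, then ThT fluorescence read. Buffer blanks included. Mean ± SD of three experiments.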

[2] = molecular target: T1, Amyloid-beta precursor protein; assay: Disaggregation of self-induced amyloid beta (1 to 42) (unknown origin) preformed fibrils measured after 24 hrs by ThT fluorescence assay relative to control
Outline: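 HFIP-pretreated Aβ1-42, DMSO stock, diluted in 50 mM phosphate buffer pH 7.4 (100 µM final). Incubated 48 h at 37 °C to form fibrils, then compound or buffer added and held 24 h at 37 °C. Diluted to 200 µl with glycine-NaOH 50 mM pH 8.0, then ThT fluorescence read. Peptide-free buffer blanks with and without compound. Triplicates.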

[3] = molecular target: T1, Amyloid-beta precursor protein; assay: Inhibition of self-induced amyloid beta (1 to 42) (unknown origin) aggregation at 12.5 uM measured after 48 hrs by ThT fluorescence assay relative to control
Outline: (§2)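 Aβ1-42 is pretreated with HFIP (8 mg/ml) and dried to a film under nitrogen. The film is dissolved in DMSO to a 5 mM stock. This is diluted in 50 mM phosphate buffer, pH 7.4, to 100 µM final peptide, with or without compound, and incubated at 37 °C for 48 h. Samples are then diluted with 50 mM glycine-NaOH, pH 8.0, and fibrils quantified by ThT fluorescence. Blanks without Aβ are subtracted. Values are means ± SD of three experiments.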

[4] = molecular target: T1, Amyloid-beta precursor protein; assay: Inhibition of self-induced amyloid beta (1 to 42) (unknown origin) aggregation at 25 uM measured after 48 hrs by ThT fluorescence assay relative to control; outline: as §2
[5] = molecular target: T1, Amyloid-beta precursor protein; assay: Inhibition of self-induced amyloid beta (1 to 42) (unknown origin) aggregation at 75 uM measured after 48 hrs by ThT fluorescence assay relative to control; outline: as §2
[6] = molecular target: T1, Amyloid-beta precursor protein; assay: Inhibition of self-induced amyloid beta (1 to 42) (unknown origin) aggregation at 100 uM measured after 48 hrs by ThT fluorescence assay relative to control; outline: as §2
[7] = molecular target: T1, Amyloid-beta precursor protein; assay: Inhibition of self-induced amyloid beta (1 to 42) (unknown origin) aggregation measured after 48 hrs by ThT fluorescence assay; outline: as §2
[8] = molecular target: T1, Amyloid-beta precursor protein; assay: Inhibition of self-induced amyloid beta (1 to 42) (unknown origin) aggregation at 50 uM for 48 hrs by TEM analysis
Outline: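 Aβ1-42 in 50 mM phosphate buffer, pH 7.4, is incubated with or without compound at 37 °C for 48 h, with a curcumin co-incubation and a 0 h sample as comparisons. 10 µL aliquots are applied to carbon grids for 1 min at room temperature, washed with water and negatively stained with sodium phosphotungstate for 1 min. Fibrils are then imaged by transmission electron microscopy.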

[9] = Antioxidant activity assessed as trolox equivalent of AAPH-induced radical scavenging activity at 100 uM preincubated for 15 mins followed by AAPH addition and measured at 1 minute interval for 80 mins by ORAC-FL assay; type: functional
Outline: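 ORAC-FL in 75 mM phosphate buffer, pH 7.4. Fluorescein 70 nM final was preincubated with the antioxidant 15 min at 37 °C, then AAPH 12 mM final was added. Fluorescence read every minute for 80 min (ex 485/em 520 nm). Net AUC = AUC sample minus AUC blank. Trolox calibration 1–8 µM gave Trolox equivalents. At least three independent runs, each in triplicate.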

[10] = Antioxidant activity assessed as DPPH radical scavenging activity at 50 uM preincubated for 5 mins followed by DPPH addition and measured after 30 mins by ultraviolet spectrophotometric analysis relative to control; type: functional
Outline: (§3)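 DPPH (0.1 mM) in methanol. Test compound was added and held 5 min before DPPH, then 30 min incubation. Absorbance read at 517 nm. Scavenging % = (A1−A2)/A1×100, with A1 the control absorbance and A2 the compound absorbance. Run in triplicate in 96-well plates.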

[11] = Selectivity index, ratio of IC50 for equine serum BuChE to IC50 for electric eel Ache; outline: as §1
[12] = molecular target: T1, Amyloid-beta precursor protein; settings: 25 uM
[13] = Antioxidant activity assessed as DPPH radical scavenging activity at 10 uM preincubated for 5 mins followed by DPPH addition and measured after 30 mins by ultraviolet spectrophotometric analysis relative to control; type: functional; outline: as §3
[14] = Antioxidant activity assessed as DPPH radical scavenging activity at 100 uM preincubated for 5 mins followed by DPPH addition and measured after 30 mins by ultraviolet spectrophotometric analysis relative to control; type: functional; outline: as §3

Acetylcholinesterase, sequence (O42275 whole entry): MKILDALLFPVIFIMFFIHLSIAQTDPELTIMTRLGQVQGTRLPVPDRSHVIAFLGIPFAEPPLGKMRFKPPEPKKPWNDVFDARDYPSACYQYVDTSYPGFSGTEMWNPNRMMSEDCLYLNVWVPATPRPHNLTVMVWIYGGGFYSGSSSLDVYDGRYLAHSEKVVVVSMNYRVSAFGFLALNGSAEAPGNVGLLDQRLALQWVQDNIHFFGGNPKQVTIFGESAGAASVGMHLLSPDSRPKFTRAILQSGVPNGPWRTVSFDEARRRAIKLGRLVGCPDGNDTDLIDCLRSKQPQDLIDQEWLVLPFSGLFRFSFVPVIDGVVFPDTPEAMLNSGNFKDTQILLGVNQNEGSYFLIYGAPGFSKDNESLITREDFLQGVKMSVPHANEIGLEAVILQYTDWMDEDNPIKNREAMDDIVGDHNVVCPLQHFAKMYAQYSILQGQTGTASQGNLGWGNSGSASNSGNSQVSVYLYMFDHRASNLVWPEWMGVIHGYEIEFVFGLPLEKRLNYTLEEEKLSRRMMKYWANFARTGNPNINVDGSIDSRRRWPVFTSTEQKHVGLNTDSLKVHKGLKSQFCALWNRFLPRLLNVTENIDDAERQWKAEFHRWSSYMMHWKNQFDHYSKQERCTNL

Structure (SMILES)	IC50 (Acetylcholinesterase) [nM]	IC50 (Cholinesterase) [nM]	inhibition [1]	Activity [2] [%]	inhibition [3] [%]	inhibition [4] [%]	inhibition [5] [%]	inhibition [6] [%]	IC50 [7] [nM]	inhibition [8]	Activity (umolequiv/umol) [9]	Activity [10] [%]	Ratio IC50 [11]	inhibition [12]	Activity [13] [%]	Activity [14] [%]
O=[N+]([O-])c1cccc(C2C=C(c3cccc4ccccc34)Nc3nncn32)c1 (stereo not drawn)	> 100000	> 100000	72.8%	58.8	42	59.3	85.8	91.4	17400	Active	0.508	33	–	–	–	–
COc1ccc(-c2cc(-c3cccc4ccccc34)nc3nncn23)cc1OC	3000	> 100000	36.6%	–	–	–	–	–	–	–	0.234	27.9	> 33.4	–	–	–
COc1cc(/C=C/C(=O)CC(=O)/C=C/c2ccc(O)c(OC)c2)ccc1O	–	–	–	–	–	–	–	–	–	–	–	–	–	Active	–	–
O=C(O)c1cc(O)c(O)c(O)c1	–	–	–	–	–	–	–	–	–	–	–	–	–	–	66	95.3
COc1ccc(C2C=C(c3cccc4ccccc34)Nc3nncn32)cc1 (stereo not drawn)	8.6	150	31.2%	–	–	–	–	–	–	–	0.446	35	17.4	–	–	–
Clc1ccccc1C1C=C(c2cccc3ccccc23)Nc2nncn21 (stereo not drawn)	74	76	40.4%	–	–	–	–	–	–	–	0.39	15.5	1.03	–	–	–
CN(C)c1ccc(-c2cc(-c3cccc4ccccc34)nc3nncn23)cc1	126	20900	43.1%	54.5	–	–	–	–	–	–	0.171	21.3	166	–	–	–
Clc1ccc(C2C=C(c3cccc4ccccc34)Nc3nncn32)cc1 (stereo not drawn)	371	900	inactive	–	–	–	–	–	–	–	0.268	19.2	2.42	–	–	–
Fc1ccc(C2C=C(c3cccc4ccccc34)Nc3nncn32)cc1 (stereo not drawn)	1910	39000	85.5%	62.6	70.4	82.4	87.5	95.4	3870	Active	0.347	36.2	19.7	–	–	–
c1ccc(-c2cc(-c3cccc4ccccc34)nc3nncn23)cc1	597	> 100000	inactive	–	–	–	–	–	–	–	0.301	18.8	> 168	–	–	–
COc1ccc(OC)c(C2C=C(c3cccc4ccccc34)Nc3nncn32)c1 (stereo not drawn)	602	> 100000	42.1%	47.9	–	–	–	–	–	–	0.472	53.8	> 160	–	–	–
c1coc(-c2cc(-c3cccc4ccccc34)nc3nncn23)c1	14	528	12.1%	–	–	–	–	–	–	–	0.101	20.4	37.7	–	–	–

Reference: ChEMBL document CHEMBL4387749, “Naphthalene-triazolopyrimidine hybrid compounds as potential multifunctional anti-Alzheimer's agents” (Bioorg Med Chem, 2019)
